High-throughput results deposited in PubChem BioAssay by Sanford-Burnham Center for Chemical Genomics.
Hits are enriched below; roughly 1.7% of the tested compounds scored in any of these assays.
SUMO1-SIM PPI: modulators of SUMO1 protein-protein interactions, primary screen, biochemical, uHTS. SUMO1 binding to a labelled peptide, TR-FRET, 1 h. inhibition, % at 20 µM. Small ubiquitin-related modifier 1 (Homo sapiens), P63165. hit rate 0.33% among 360,000. AID 602429, 2012; in the data active = inhibition above about 37%
Target sequence (P63165 whole entry, looked up): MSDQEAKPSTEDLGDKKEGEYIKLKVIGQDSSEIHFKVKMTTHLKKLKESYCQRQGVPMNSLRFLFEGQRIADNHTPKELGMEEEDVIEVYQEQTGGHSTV
STEP inh: STEP phosphatase inhibitors, primary screen, biochemical, fluorescence intensity, uHTS; recombinant STEP, OMFP fluorogenic substrate; inhibition, % at 20 µM; hit rate 0.25% among 360,000;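 active = inhibition at 20 µM, scaled per plate between control wells, above about 37%, limit read from the data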
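Measure: Control-normalized % inhibition with plate pattern correction | Test system: STEP phosphatase, cell-free reaction | Medium: pH 6.0 Bis-Tris with DTT and Tween 20 | Technique: Fluorescence, 480/540 nm | Times: Reaction 20 min, ambient temperature | Doses: Single compound dose of 20 µM, 1% DMSO final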
Scp-1 inhibitor: Scp-1 phosphatase inhibitors, primary screen, biochemical, colorimetric, uHTS; Carboxy-terminal domain RNA polymerase II polypeptide A small phosphatase 1 (Homo …; Recombinant Scp1, phosphopeptide, malachite green phosphate absorbance; inhibition, % at 20 µM; hit rate 0.88% among 340,000;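 active = inhibition above about 50% at 20 µM, limit read from the data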
Target sequence (Q9GZU7 76-261 limits assumed): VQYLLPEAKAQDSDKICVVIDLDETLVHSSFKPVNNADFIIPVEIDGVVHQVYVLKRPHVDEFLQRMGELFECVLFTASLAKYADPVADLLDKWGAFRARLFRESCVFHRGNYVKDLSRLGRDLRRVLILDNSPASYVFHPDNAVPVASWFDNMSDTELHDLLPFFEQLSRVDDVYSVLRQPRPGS
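System: SCP-1 catalytic domain; Reagent: Phospho 17-mer peptide substrate; Doses: one concentration, 20 µM, with 1.0% DMSO; Incubation: 45 min room-temperature reaction, 5 min colour, 30 min stabiliser; Signal: Phosphate-binding colour reagent, absorbance read at 630 nm.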
DNMT1 block: human DNMT1 methyltransferase inhibitors, primary screen, biochemical, molecular beacon, fluorescence, HinP1I cleavage, uHTS | DNA (cytosine-5)-methyltransferase 1 (Homo sapiens), P26358 | inhibition (reported as % activation of signal), % at 10 µM | hit rate 0.83% among 360,000 | AID 588458, 2011; in the data active = inhibition above about 50%
LMPTP inh: LMPTP phosphatase inhibitors, primary screen, biochemical, fluorescence intensity, uHTS; AID 651560, 2012; hit rate 0.22% among 360,000; inhibition, % at 20 µM; Low molecular weight phosphotyrosine protein phosphatase (Homo sapiens), P24666; recombinant LMPTP-A, OMFP fluorogenic substrate;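 active = compounds that cut the enzyme signal by at least half of the control window in the single-dose screen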
Target sequence (P24666 whole entry, looked up): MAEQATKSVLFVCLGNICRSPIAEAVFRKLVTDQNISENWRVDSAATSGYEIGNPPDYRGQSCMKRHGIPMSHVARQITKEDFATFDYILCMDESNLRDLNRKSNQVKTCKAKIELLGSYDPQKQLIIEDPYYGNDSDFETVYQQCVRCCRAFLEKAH
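Buffer or medium: Bis-Tris pH 6.0, DTT, detergent; Assay system: LMPTP-A enzyme; Quantity: 0.625 nM enzyme; Detection: endpoint fluorescence intensity; Times: 50 min dark incubation at room temperature; Controls: substrate-only low control, DMSO enzyme-plus-substrate high control; Doses: single 20 µM dose; Read-out: percent inhibition versus substrate-only and uninhibited controls; Reagent: 400 µM OMFP.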
Scp1 confirm: Scp-1 phosphatase inhibitors, retest, confirmation, biochemical, colorimetric, single concentration; AID 540281, 2011; inhibition, % at 20 µM; recombinant SCP-1 catalytic domain, phosphate release, malachite green absorbance; shares compounds with Scp-1 inhibitor; hit rate 61% among 2,500
Scp-1 MG ctr: colorimetric readout interference by compounds, confirmation, artefact control for Scp-1 inhibitor project, biochemical, single concentration; AID 540313, 2011; shares compounds with Scp-1 inhibitor; 2,500 tested, under 10 active; Colorimetric interference counterscreen, malachite green absorbance 630 nm; apparent inhibition (interference), % at 20 µM;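 also: compounds added after enzyme reaction finished so only phosphate colour detection is probed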
Scp-1 Tm shift: Scp-1 binding by thermal shift, confirmation, orthogonal assay for Scp-1 inhibitor project, biophysical, differential scanning fluorimetry; AID 540329, 2011; Recombinant SCP1, Sypro Orange thermal shift Tm; shares compounds with Scp-1 inhibitor; thermal shift relative to vanadate control, % at 40 µM; hit rate 25% among 1,500;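 active = substances whose mean melting-temperature shift, as a percentage of the reference inhibitor's shift, reaches about 5.3%, limit read from the data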
Large screens that a line does not name were inactive (follow-up assays come after a bar, where shown).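 The calls were made as follows, unless noted: active = inhibition of at least 30% at 20 µM; inactive = the rest.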

N#Cc1c(N)nc2c(c1N)CC(COc1ccccc1)O2 (centres undefined)	none
Cc1ccc(S(=O)(=O)N(CCCO)CC(O)CON=C2c3ccccc3-c3ccccc32)cc1 (centres undefined)	Scp-1 inhibitor 61 | Scp1 confirm inactive | Scp-1 MG ctr inactive
Cc1ccc(NC(=S)N2CCN(Cc3ccccc3)CC2)cc1	none
CC(C)NC(=O)Nc1ccc2c(c1)C(=O)N([C@H](C)CO)C[C@H](C)[C@@H](CN(C)C(=O)Nc1ccc3c(c1)OCO3)O2	Scp-1 inhibitor 62.1 | Scp1 confirm inactive | Scp-1 MG ctr inactive
Cn1ncc(Br)c1C(=O)N/N=C/c1cccc(OC2CSC2)c1	none
Oc1ccc(C[C@@H]2CNC(=S)N2CCc2cc(C(F)(F)F)cc(C(F)(F)F)c2)cc1	none
OCCNc1nc(-c2ccccc2)nc2ccccc12	none
O=C(COC(=O)[C@@H]1CCCN1C(=O)c1cccs1)Nc1cccc(Cl)c1	none
Cc1noc(C)c1COc1ccc(C(=O)OCC(=O)N2c3ccccc3NC(=O)C2(C)C)cc1	Scp-1 inhibitor 69 | Scp1 confirm 46 | Scp-1 MG ctr inactive | Scp-1 Tm shift inactive
C[C@@H]1CN([C@H](C)CO)C(=O)c2cc(NS(=O)(=O)c3cn(C)cn3)ccc2O[C@H]1CN(C)C(=O)Nc1ccccc1	Scp-1 inhibitor 81.5 | Scp1 confirm inactive | Scp-1 MG ctr inactive
C[C@H](CO)N1C[C@H](C)[C@@H](CN(C)C(=O)NC2CCCCC2)Oc2ccc(NS(=O)(=O)c3cccs3)cc2C1=O	Scp-1 inhibitor 56.2 | Scp1 confirm inactive | Scp-1 MG ctr inactive
CN(C)c1ccc(Nc2nc(N)c3ccccc3n2)cc1	none
COc1ccc(-c2ccc3oc(-c4ccc(OC)cc4)c(C#CC4(O)CCCCC4)c3c2)cc1	Scp-1 inhibitor 72.6 | Scp1 confirm 41.5 | Scp-1 MG ctr inactive | Scp-1 Tm shift inactive
O=C(O)c1cccc2cc(-c3ccccc3)oc(=O)c12	none
CCN(CC)C(=O)Cn1c(C)c(/C=C/c2cc[n+](C)cc2)c2ccccc21	Scp-1 inhibitor 63 | Scp1 confirm inactive | Scp-1 MG ctr inactive
COc1ccc(N2Cc3ccccc3C2=O)cc1	none
Cc1c(CCC(=O)O)c(=O)oc2cc(OCc3cccc(F)c3)ccc12	none
O=C(NCCN1CCCC1)c1ccc(Cn2c(=S)[nH]c3cc4c(cc3c2=O)OCO4)cc1	LMPTP inh 54.3
N#C/C(=C\c1cc2c(cc1Br)OCO2)c1ccc(C(=O)O)cc1	Scp-1 inhibitor 52 | Scp1 confirm 68 | Scp-1 MG ctr inactive | Scp-1 Tm shift inactive
Fc1ccccc1NC(=S)N1CCOCC1	none
CC(CCC(=O)O)C1CCC2C3CCC4C[C@H](O)CCC4(C)C3CC(=O)C12C (some centres undefined)	none
O=[N+]([O-])c1ccc2cc[nH]c2c1	Scp-1 inhibitor 61 | Scp1 confirm inactive | Scp-1 MG ctr inactive
O=C(N/N=C/c1ccc(-c2cccc([N+](=O)[O-])c2)o1)c1ccc([N+](=O)[O-])cc1	Scp-1 inhibitor 52.5 | Scp1 confirm inactive | Scp-1 MG ctr inactive
CCCCn1c(SCC(=O)NCc2ccco2)nnc1-c1ccoc1C	Scp-1 inhibitor 97 | Scp1 confirm 77 | Scp-1 MG ctr inactive | Scp-1 Tm shift inactive
CCc1ccc(-c2cc3c(=O)n(CC(=O)NCCCN4CCN(CC)CC4)nc(C)n3n2)cc1	none
O=[N+]([O-])c1cccc(-c2csc(N/N=C/c3cccc(O)c3)n2)c1	Scp-1 inhibitor 72.0 | Scp1 confirm 51.3 | Scp-1 MG ctr inactive | Scp-1 Tm shift 19.1
Cc1cc(C)c2c(=O)[nH]c(SCC(=O)NCCc3ccccc3)nc2n1	Scp-1 inhibitor 67.5 | Scp1 confirm inactive | Scp-1 MG ctr inactive
CC1=CC(C)(C)[N+](C)(C)c2ccccc21	Scp-1 inhibitor 72.5 | Scp1 confirm inactive | Scp-1 MG ctr inactive
COc1cccc(C(=O)OCC(=O)Nc2sc3c(c2C(N)=O)CCC3)c1O	Scp-1 inhibitor 62 | Scp1 confirm 72 | Scp-1 MG ctr inactive | Scp-1 Tm shift 9.7
O=C(Cn1c(=O)oc2cc(S(=O)(=O)N3CCCC3)ccc21)N1CCN(c2ccccc2)CC1	Scp-1 inhibitor 69.4 | Scp1 confirm inactive | Scp-1 MG ctr inactive
COC(=O)c1ccccc1-c1ccc(/C=N/NC(=O)c2cc3ccccc3o2)o1	none
COC(=O)[C@@]12C[C@@H](CC(=O)NCc3ccc(OC)c(OC)c3)C(=O)N(Cc3ccccc3)C1=CCC(C)(C)C2	none (no result: STEP inh, Scp-1 inhibitor, DNMT1 block)
O=C(Cn1ccc(NC(=O)OCc2ccccc2)nc1=O)NCc1ccc2c(c1)OCO2	none | Scp1 confirm inactive | Scp-1 MG ctr inactive
CC(C)(C)c1ccc(C2CC2C(=O)N/N=C\c2cc3ccccc3nc2Cl)cc1 (centres undefined)	none
Cc1ccc(-n2nnc3c(=O)n(CC(=O)NCc4ccccc4)cnc32)cc1	Scp-1 inhibitor 92.9 | Scp1 confirm 86.2 | Scp-1 MG ctr inactive | Scp-1 Tm shift inactive
COc1ccc(CN2CCC2(C)C(=O)Nc2ccc(OC)c(OC)c2)cc1 (centres undefined)	none (no result: Scp-1 inhibitor)
CC(C)C(=O)Nc1ccc(C(=O)N/N=C/c2cc(Br)cc(Br)c2O)cc1	Scp-1 inhibitor 55 | Scp1 confirm inactive | Scp-1 MG ctr inactive
